# Screening data deposited in PubChem by several laboratories.
# CaV13 ICDI inh: Primary screen for inhibitors of IQ motif and Ca2+-dependent inactivation inhibitor domain binding in CACNA1D, Förster resonance energy transfer in living cells, …; HEK cells, CFP/YFP FRET ICDI-IQ, plate reader, 10 min; percent FRET-ratio fall versus neutral wells; inhibition, % at 12.3 µM; actives 0.098% (n = 340,000);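 active = mean replicate inhibition of at least 30% and at least 1% of replicates passing that level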;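 note: 0% = median of the neutral control wells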
# NRP1-CendR mod: modulators of CendR peptide binding to human neuropilin-1; O14786; FAM-RPARPAR peptide binding to NRP-1, fluorescence polarization; inhibition, % at 25 µM; actives 0.85% (n = 360,000); AID 602438;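 active = inhibition or corrected inhibition above about 18%, plus a signal ratio from 0.5 to 1.5, limit read from the data, passing the limit was not always enough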
# Target sequence (O14786 whole entry, looked up): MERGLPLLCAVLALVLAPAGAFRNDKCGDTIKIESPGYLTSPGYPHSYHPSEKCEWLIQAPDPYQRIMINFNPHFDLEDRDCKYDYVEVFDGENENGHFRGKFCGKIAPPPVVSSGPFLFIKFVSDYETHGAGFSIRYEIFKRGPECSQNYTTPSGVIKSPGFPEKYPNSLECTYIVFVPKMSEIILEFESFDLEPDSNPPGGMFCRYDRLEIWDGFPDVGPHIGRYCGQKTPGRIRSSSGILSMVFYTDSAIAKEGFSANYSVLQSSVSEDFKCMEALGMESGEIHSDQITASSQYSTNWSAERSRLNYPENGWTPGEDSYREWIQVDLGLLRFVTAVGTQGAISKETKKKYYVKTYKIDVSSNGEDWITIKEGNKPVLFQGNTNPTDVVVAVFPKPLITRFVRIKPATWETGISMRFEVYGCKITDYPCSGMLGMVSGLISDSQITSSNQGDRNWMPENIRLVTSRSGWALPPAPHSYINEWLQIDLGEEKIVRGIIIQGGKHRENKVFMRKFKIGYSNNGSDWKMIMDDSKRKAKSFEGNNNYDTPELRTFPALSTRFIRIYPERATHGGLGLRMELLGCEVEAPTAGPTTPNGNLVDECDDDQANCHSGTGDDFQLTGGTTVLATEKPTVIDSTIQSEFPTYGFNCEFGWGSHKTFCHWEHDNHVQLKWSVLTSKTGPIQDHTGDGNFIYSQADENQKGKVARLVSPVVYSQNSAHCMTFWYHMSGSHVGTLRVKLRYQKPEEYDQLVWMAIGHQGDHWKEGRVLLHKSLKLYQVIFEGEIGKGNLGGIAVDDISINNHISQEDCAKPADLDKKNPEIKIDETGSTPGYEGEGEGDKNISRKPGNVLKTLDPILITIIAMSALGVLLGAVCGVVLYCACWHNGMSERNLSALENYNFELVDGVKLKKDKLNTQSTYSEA
# ADAM17 inh: inhibitors of human ADAM17; recombinant ADAM17, EDANS/DABCYL FRET peptide cleavage; inhibition, % at 6.95 µM; actives 0.83% (n = 370,000);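 active = inhibition above the mean of compounds lying between control limits plus 3 SD, set per campaign, cut at about 8.5% in these data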;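 note: 0% = DMSO-only wells as the low control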
# ADAM10 inh: ADAM10 inhibition, QFRET primary screen | recombinant ADAM10, EDANS/DABCYL FRET peptide cleavage, 3 h | inhibition, % at 7 µM | actives 0.62% (n = 370,000);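 active = inhibition above a per-campaign cutoff equal to the mean of compounds falling between control-based bounds plus 3 SD, cut at about 20% in these data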;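 note: 0% = DMSO wells while the 100% control is not disclosed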
# FAS-TE inh: FAS thioesterase (human) inhibition; P49327; recombinant FAS-TE, OMFH fluorogenic substrate, fluorescence endpoint; inhibition, % at 15 µM; actives 0.67% (n = 360,000); AID 602261;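 active = compounds whose normalised, plate-corrected inhibition of enzyme fluorescence in the single-dose primary screen is 50% or more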;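 note: 0% = DMSO with enzyme and 100% = substrate without enzyme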
# Arrestin-AP2 inh: blocks beta-arrestin peptide binding to AP2 adaptin | FITC-arrestin peptide / GST-AP2 beads, flow cytometry; AP2 beta2 appendage carries R879A mutation | inhibition, % at 10 µM | actives 0.31% (n = 340,000) | AID 504490;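 active = inhibition above a set limit, near 3 SD of compounds lacking own fluorescence, cut at about 54% in these data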;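 note: plate controls were DMSO wells for no effect and 5 µM unlabelled arrestin peptide for full effect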
#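 System: GST-AP2 R879A glutathione beads. Medium: PBS with 0.05% Tween 20 and 0.1% BSA. Also added: FITC-arrestin peptide, 50 nM. Incubation: 12 min plus 1 h, RT. Measured by: high-throughput flow cytometry of beads, ex 488, em 535 nm. Evaluation: percent drop in bead-associated FITC signal.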
# ADAM10 ctr: ADAM10 inhibition, counter-screen for ADAM17 exosite hits; inhibition, % at 6.95 µM; recombinant ADAM10, EDANS/DABCYL FRET peptide cleavage, 3 h; actives 47% (n = 2,900); shares compounds with ADAM17 inh; AID 743256;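 active = mean inhibition over the triplicate runs exceeds the activity threshold set in the earlier primary screen, cut at about 20% in these data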;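 note: 0% = DMSO wells and 100% = marimastat wells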
# ADAM17 confirm: human ADAM17 inhibition, confirmation; recombinant ADAM17, EDANS/DABCYL QFRET peptide cleavage; AID 743257; actives 65% (n = 2,900); shares compounds with ADAM17 inh; inhibition, % at 6.95 µM;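 active = mean inhibition across replicates above the hit cutoff set in the primary screen, cut at about 8.5% in these data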;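 note: 0% = DMSO wells and 100% = marimastat wells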
# Starred values were filed as active, the others as inactive; i = inactive; · = no result shown. Hits are enriched below; roughly 2.9% of the tested compounds scored in any of these assays.
SMILES,CaV13 ICDI inh,NRP1-CendR mod,ADAM17 inh,ADAM10 inh,FAS-TE inh,Arrestin-AP2 inh,ADAM10 ctr,ADAM17 confirm
COc1ccc(C=NNc2ccc([N+](=O)[O-])cc2S(=O)(=O)Nc2ccccc2C(=O)O)cc1OC,-13,-74,-2,-3,42,16,·,·
CCCOC(=O)c1ccc(Oc2cn[nH]c2-c2ccc(OCC)cc2O)cc1,-4,-3,9.8*,8,-176,20,17,12*
OC(c1ccc(Cl)c(F)c1)c1ncc(-c2ccc(Oc3ccccc3)cc2)[nH]1 (centres undefined),-6,2,4,11,21,·,·,·
CC(C)=CCOc1ccc2c(C)c(CCC(=O)N3C[C@H]4C[C@@H](C3)c3cccc(=O)n3C4)c(=O)oc2c1C,·,-14,-237,i,-4,·,·,·
CCOC(=O)N(C)[C@H]1C[C@H]2c3[nH]c4c(-c5ccccc5)cccc4c3CCN2C(=O)[C@H]1[C@H](C)O,-4,·,-17,-64,·,·,·,·
CCN(CC)S(=O)(=O)c1ccc(N2CCOCC2)c(NC(=O)c2ccc(OC)c([N+](=O)[O-])c2)c1,-2,-1,-4,-2,20,0,·,·
Cc1ccc(COc2ccc(CNCCCN3CCCCCC3=O)cc2)cc1,-7,8,-5,-5,-3,5,·,·
Cc1cc(N2CCN(C(=O)OC(C)(C)C)C[C@@H]2C)ccc1Br,-7,·,-1,-3,·,·,·,·
CCOC(=O)CCCNC(=O)O[C@@H]1CC[C@@]23CCCN2C(=O)CCC[C@H]3C1,·,·,-1,2,·,·,·,·
CCOC(=O)c1c(C)[nH]c(C)c1C(=O)CSc1nc2ccccc2c(=O)n1-c1ccc(F)cc1,4,-7,10*,19,22,6,22*,15*
CCOc1ccccc1NS(=O)(=O)c1ccc(-c2cnc(C3CC3)o2)cc1,-2,11,9.9*,7,13,25,0,5
O=C(NC1=N[C@@]2(C=C3CCCCC3n3c(=O)n(-c4ccccc4)c(=O)n32)CN1Cc1ccccc1)c1ccccc1 (some centres undefined),·,·,2,9,·,·,·,·
COc1ccccc1C(=O)NCC(=O)NC(C)CCc1ccccc1 (centres undefined),-4,18,9.2*,-7,-3,-13,3,5
COc1ccc(S[C@]2(C(=O)NC(C)C)CC(=O)N[C@@H]2c2ccc(OC)cc2)cc1,·,·,-2,-4,·,·,·,·
O=C(NC1CC1)c1ccc2c(c1)C1C3CCC(C3)C1C(c1ccccc1)N2 (centres undefined),-5,4,9.6*,17,9,-4,11,9.4*
Cc1cc(C)n2nc(CNS(=O)(=O)c3ccc(CC(C)C)cc3)nc2n1,-7,3,-2,0,-4,10,·,·
COCCCN1C(=O)[C@H](CC(=O)NCc2ccc(OC)c(OC)c2)[C@]2(C(=O)OC)CCCCC=C12,·,·,0,2,·,·,·,·
Cc1ccc(/C=N/NC(=O)C2CC(=O)N(c3ccccc3)C2)s1 (centres undefined),-10,-6,10*,4,-11,6,0,2
Cc1ccc([C@H]2C[C@@H](O)[C@H](n3cc(-c4ccc(F)cc4)nn3)CN2C(=O)C2CCCCC2)cc1,-6,-7,10*,12,19,·,29*,15*
CCN1C(=O)[C@H]2[C@@H](c3ccc(C)cc3)N[C@]3(CCCN(Cc4ccc(C(F)(F)F)cc4)C3=O)[C@H]2C1=O,-3,-2,-4,-19,3,·,·,·
COC(=O)N1C[C@H](OCc2ccc3c(c2)OCO3)[C@H]2C[C@@H]1c1ccccc1O2,-4,·,-2,-11,·,·,·,·
O=C1C=C(OCCCl)CC(c2cccc(Cl)c2)O1 (centres undefined),-6,8,1,-1,·,·,·,·
CNC(=O)CC1C(=O)N(c2ccc(Cl)cc2)C(=S)N1CCc1ccc(OC)c(OC)c1 (centres undefined),-2,-1,8.7*,13,-2,19,14,7
O=C(O)c1cc(O)c2c(c1)[C@H]([C@H]1c3cc(C(=O)O)cc(O)c3C(=O)c3c(O[C@@H]4O[C@H](CO)[C@@H](O)[C@H](O)[C@H]4O)cccc31)c1cccc(OC3O[C@H](CO)[C@@H](O)[C@H](O)[C@H]3O)c1C2=O (some centres undefined),-5,-14,16*,-255,3,21,-367,9.7*
Cn1[nH]c(=O)c2ccccc2c1=O,-8,-6,-7,-12,-4,4,·,·
SMILES,CaV13 ICDI inh,NRP1-CendR mod,ADAM17 inh,ADAM10 inh,FAS-TE inh,Arrestin-AP2 inh,ADAM10 ctr,ADAM17 confirm
COC(=O)C1=C(C(=O)OC)SC2(S1)C(C(=O)OC)=C(C(=O)OC)SC1=C2c2cccc(C)c2NC1(C)C,-6,4,13*,13,-4,2,19,11*
O=C(CN(Cc1ccccc1)S(=O)(=O)c1ccccc1)N/N=C/c1ccccc1[N+](=O)[O-],-7,-7,4,7,20,10,·,·
CCOC(=O)c1c(-c2ccccc2)csc1NC(=O)CSc1nncs1,-6,-4,9.0*,14,15,2,17,13*
N#Cc1ccc(S(=O)(=O)N2CCN(CC(=O)Nc3ccccc3C(=O)NC3CC3)CC2)cc1,-4,-2,-8,-13,1,25,·,·
COc1ccc(C2=Nc3ccccc3N(C(=O)c3cccnc3)C2C(=O)NC2CCCC2)cc1 (centres undefined),-9,-7,-2,-3,·,·,·,·
Cc1cccc(C(=O)N(CCc2ccccc2)Cc2ccccc2)c1[N+](=O)[O-],-5,9,8.8*,14,26,-2,28*,13*
CCCCNC(=O)c1nc(C2CCN(S(=O)(=O)c3ccccc3C(F)(F)F)CC2)oc1-c1ccccc1,·,7,3,2,21,·,·,·
CCOC(=O)[C@]12CCCC=C1N(Cc1cccc3ccccc13)C(=O)[C@H](CC(=O)NCc1cccc3ccccc13)C2,-4,10,11*,6,7,·,12,5
COc1ccc(Cl)cc1NC(=S)NCc1ccccn1,-3,3,8.7*,8,-7,28,-4,-1
CC(C)CC1NC(=O)c2cc(Cl)ccc2-n2c1nc1cc(F)ccc1c2=O (centres undefined),-11,·,8.7*,3,·,·,0,-1
C[C@H](CO)N1C[C@H](C)[C@@H](CN(C)S(=O)(=O)c2cccs2)Oc2ccc(NC(=O)Nc3ccc4c(c3)OCO4)cc2C1=O,-11,2,3,0,4,-3,·,·
C=CCOc1ccc(CNc2nn[nH]n2)cc1,-5,-6,9.1*,17,-24,19,-15,-3
CN1C(C(=O)Nc2cccc(O)c2)=CC(c2cccs2)=NS1(=O)=O,-6,8,9.7*,13,4,-5,18,7
